Laboratory results taken from PubChem BioAssay AID652139 (Broad Institute, 2013).
Records with an inconclusive call do not appear. Activity calls are given as the source filed them. No rule for the calls is given here.

Experiments:
Assay in all cases: cytotoxicity across cancer and normal cell panel, profiling panel, mechanism study for HRAS target identification project, CellTiter-Glo ATP luminescence, multiple timepoints (AID 652139)
Details in all cases: Cancer/normal cell panel viability
CCRF-CEM = system: CCRF-CEM
Procedure, shortened: (§1)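 Material: Human tumour lines plus mouse C2C12 and HUVEC | Input: 1,500 cells/well | Times: Overnight preculture, multiple exposures incl. 24, 48 h, all 37 °C | Technique: CellTiter-Glo luminescence measuring cellular ATP | Format: Separate assay plate for each exposure timepoint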

HT-29 = system: HT-29
Procedure, shortened: as §1

SR = system: SR
Procedure, shortened: as §1

HeLA = system: HeLA
Procedure, shortened: as §1

U-251 = system: U-251
Procedure, shortened: as §1

LOX-IMVI = system: LOX-IMVI
Procedure, shortened: as §1

SNB-19 = system: SNB-19
Procedure, shortened: as §1

SNB-75 = system: SNB-75
Procedure, shortened: as §1

C2C12 = system: C2C12
Procedure, shortened: as §1

HUVEC = system: HUVEC
Procedure, shortened: as §1

SMILES | AC50 (CCRF-CEM) [nM] | AC50 (HT-29) | AC50 (SR) [nM] | AC50 (HeLA) | AC50 (U-251) | AC50 (LOX-IMVI) [nM] | AC50 (SNB-19) [nM] | AC50 (SNB-75) [nM] | AC50 (C2C12) [nM] | outcome (CCRF-CEM) | outcome (HT-29) | outcome (SR) | outcome (HeLA) | outcome (U-251) | outcome (LOX-IMVI) | outcome (SNB-19) | outcome (SNB-75) | outcome (HUVEC) | outcome (C2C12) | AC50 (HUVEC) [nM]
C#CCCCC(=O)NCCOCCOCCOc1ccc(N(C(=O)CCl)C(C(=O)NCCc2ccccc2)c2cccs2)cc1Cl (centres undefined) | 1340 | 2860 nM | 885 | 4490 nM | 6810 nM | 421 | 4450 | 3560 | 5420 |  |  |  |  |  |  |  |  |  |  | 
Cc1onc(C(=O)N2CCN(C(c3ccncc3)c3ccncc3)CC2)c1[N+](=O)[O-] |  |  |  |  |  |  |  |  |  | inactive | inactive | inactive | inactive | inactive | inactive | inactive | inactive | inactive | inactive | 
CC(C)(C)OC(=O)NCCOCCOCCOc1ccc(N(C(=O)CCl)C(C(=O)NCCc2ccccc2)c2cccs2)cc1Cl (centres undefined) | 140 | 457 nM | 95.1 | 650 nM | 1350 nM | 83.4 | 1720 | 686 | 442 |  |  |  |  |  |  |  |  |  |  | 13700
Cc1onc(C(=O)N2CCN(C(c3ccc(Cl)cc3)c3ccc(Cl)cc3)CC2)c1[N+](=O)[O-] | 207 | 963 nM | 142 |  | > 70000 nM (inactive) | 103 |  | 687 |  |  |  |  |  |  |  |  |  | inactive |  | 
CCC(=O)N(c1ccc(OC)c(Cl)c1)C(C(=O)NCCc1ccccc1)c1cccs1 (centres undefined) |  | > 70000 nM (inactive) |  | > 70000 nM (inactive) |  |  |  |  |  |  |  |  |  | inactive | inactive | inactive |  |  |  | 
COc1ccc(N(C(=O)CCl)C(C(=O)NCCc2ccccc2)c2cccs2)cc1Cl (centres undefined) | 119 | 162 nM | 61.8 | 547 nM | 896 nM | 40.5 | 1170 | 286 | 842 |  |  |  |  |  |  |  |  |  |  | 8940
COC(=O)c1ccc([C@@H]2c3[nH]c4ccccc4c3C[C@@H](C(=O)OC)N2C(=O)CCl)cc1 | 82.8 | 177 nM | 32.9 | 573 nM | 1060 nM | 31 |  | 355 | 101 |  |  |  |  |  |  |  |  |  |  | 
